Experimental findings from ChEMBL document CHEMBL2177001, “Design, synthesis, and structure-activity relationships of novel pyrazolo[5,1-b]thiazole derivatives as potent and orally active corticotropin-releasing factor 1 receptor antagonists” (J Med Chem, 2012) are described below.

Data set [1] concerns Liver microsomes. As to the kind of experiment: Intrinsic clearance in human liver microsomes. The data set is classed as ADME, Microsome. In outline: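 Metabolic depletion in pooled human liver microsomes (0.1 mg/mL protein), substrate 0.3 μmol/L, final DMSO 0.01%. Matrix: 100 mmol/L phosphate pH 7.4 with 0.1 mmol/L EDTA. Reaction started with an NADPH-generating system (β-NADP+, G6P, MgCl2, G6PDH) and run at 37 °C for 0 and 15 min. Quenched with acetonitrile/methanol plus internal standard; analysed by LC/MS/MS.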

The nature of data set [2]: Volume of distribution at steady state in Sprague-Dawley rat at 3 mg/kg, iv. The data set is classed as ADME, organism-based. Further details: dose 3 mg/kg, route intravenous. The following applies: in vivo, read-out: Vdss. In outline: (§1)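 Fasted male Sprague-Dawley rats, n = 3 per route. IV dose 3 mg/kg from a 3 mg/mL solution in 1% ethanol–0.1 mol/L HCl–glucose. PO dose 10 mg/kg from a 2 mg/mL solution in 5% ethanol–0.1 mol/L HCl–glucose. Jugular blood sampled at 0.083 (iv only), 0.25, 0.5, 1, 2, 4, 6 and 8 h. Plasma deproteinized with acetonitrile plus internal standard, quantified by LC/MS/MS. Mean ± SEM of three animals.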

Data set [3] can be described thus: AUC in Sprague-Dawley rat at 10 mg/kg, po. The arrangement: dose 10 mg/kg, route oral. The data set is classed as ADME, organism-based. The following applies: plasma. In short, it runs like this: as §1
Data set [4] in a line: Tmax in Sprague-Dawley rat at 10 mg/kg, po. The data set is classed as ADME, organism-based. Further details: dose 10 mg/kg, route oral. The following applies: in vivo. In outline: as §1
The nature of data set [5]: Cmax in Sprague-Dawley rat at 10 mg/kg, po. The data set is classed as ADME, organism-based. Further details: dose 10 mg/kg, route oral. The conditions noted are these: in vivo. In outline:
as §1

Data set [6] is described as follows: AUC in Sprague-Dawley rat at 3 mg/kg, iv. The data set is classed as ADME, organism-based. The conditions noted are these: plasma. The arrangement: dose 3 mg/kg, route intravenous. In outline: as §1
Data set [7] in a line: Oral bioavailability in Sprague-Dawley rat at 10 mg/kg. The following applies: in vivo. The data set is classed as ADME, organism-based. In short, it runs like this: as §1
A short description of data set [8]: Half life in Sprague-Dawley rat at 3 mg/kg, iv. Further details: dose 3 mg/kg, route intravenous. The conditions noted are these: in vivo. The data set is classed as ADME, organism-based. In outline:
as §1

Data set [9] is described as follows: Plasma clearance in Sprague-Dawley rat at 3 mg/kg, iv. The data set is classed as ADME, organism-based. The arrangement: dose 3 mg/kg, route intravenous. In outline: as §1

For `COCc1cc(OC)c(-c2csc3c(N(CC4CCOCC4)CC4CC4)c(OC)nn23)c(OC)c1`, the intrinsic clearance in [1] came to 460 µL/min/mg. As to `COCc1cc(OC)c(-c2csc3c(N(CC4CC4)CC4(F)CCOCC4)c(OC)nn23)c(OC)c1`, in data set [1], the intrinsic clearance came out at 550 µL/min/mg. Still for that read-out and setting: then `COCc1cc(OC)c(-c2csc3c(N(CC4CC4)CC4CCCOC4)c(OC)nn23)c(OC)c1` (configuration not stated), with 550 µL/min/mg; and `COCc1cc(OC)c(-c2csc3c(N(CC4CC4)CC4CCCCO4)c(OC)nn23)c(OC)c1` (configuration not stated), with 870 µL/min/mg.

With `COCc1cc(OC)c(-c2csc3c(N(CC4CC4)CC4CCOC4)c(OC)nn23)c(OC)c1` (configuration not stated), the intrinsic clearance in data set [1] came out at 530 µL/min/mg.

On to `COCc1cc(OC)c(-c2csc3c(N(CC4CC4)CC4CCCO4)c(OC)nn23)c(OC)c1` (configuration not stated), for which the intrinsic clearance in [1] was determined as 1020 µL/min/mg. The same measure, in the same setting: the value for `COCCN(CC1CC1)c1c(OC)nn2c(-c3c(OC)cc(COC)cc3OC)csc12` was 960 µL/min/mg; that for `COCc1cc(OC)c(-c2csc3c(N(CC4CC4)C4CCOCC4)c(OC)nn23)c(OC)c1` was 180 µL/min/mg.

Regarding `CCN(c1c(OC)nn2c(-c3c(OC)cc(COC)cc3OC)csc12)C1CCOCC1`, the intrinsic clearance in data set [1] was 200 µL/min/mg.

In turn, `CCCN(c1c(OC)nn2c(-c3c(OC)cc(COC)cc3OC)csc12)C1CCOCC1` came in with an intrinsic clearance in [1] of 220 µL/min/mg. Same read-out and setting: the value for `COCc1cc(OC)c(-c2csc3c(N(CCC4CC4)C4CCOCC4)c(OC)nn23)c(OC)c1` was 180 µL/min/mg. The same measure, in the same setting: then `CCCCN(c1c(OC)nn2c(-c3c(OC)cc(COC)cc3OC)csc12)C1CCOCC1`, with 200 µL/min/mg. Turning to `COCc1cc(OC)c(-c2csc3c(N(C(C)C)C4CCOCC4)c(OC)nn23)c(OC)c1`, the intrinsic clearance in data set [1] worked out at 670 µL/min/mg. On the same count and under the same terms, the value for `COCc1cc(OC)c(-c2csc3c(N(CC(C)C)C4CCOCC4)c(OC)nn23)c(OC)c1` was 360 µL/min/mg; that for `CCCN(c1c(OC)nn2c(-c3c(OC)cc(COCC)cc3OC)csc12)C1CCOCC1` was 340 µL/min/mg. For `CCCN(c1c(OC)nn2c(-c3c(OC)cc(C#N)cc3OC)csc12)C1CCOCC1`, in data set [1], the intrinsic clearance worked out at 150 µL/min/mg. In [1], `CCCN(c1c(OC)nn2c(-c3c(Cl)cc(COC)cc3OC)csc12)C1CCOCC1` registered an intrinsic clearance of 370 µL/min/mg. For orientation: AUC means the area under the concentration-time curve, a measure of exposure. The low end stands for less exposure, the high end for more exposure. The term Tmax denotes the time from dosing to the highest level. In general, Cmax refers to the highest concentration seen after dosing. A word on the bioavailability: it is the share of a dose that reaches the circulation, judged against a reference dose that is usually intravenous. For orientation: half-life means how long it takes for the measured level to halve. A high value points to slow loss. A word on the clearance: it is the volume of plasma or blood freed of the substance per unit of time. Read a low clearance as inefficient removal. `CCCCN(c1c(OC)nn2c(-c3c(OC)cc(COCC)cc3OC)csc12)C1CCOCC1`: the Vd in data set [2] was determined as 6.32 L/kg. For the same compound, the exposure (AUC) in data set [3] worked out at 1240 ng·h/mL; in [6], 1580 ng·h/mL. Further, the time of peak concentration (Tmax) in data set [4] was found to be 0.5 h. The compound further gave a peak concentration (Cmax) in data set [5] of 540 ng/mL. In data set [7], this compound showed a bioavailability of 23%. The half-life in [8] was 5.2 h. Further, the intrinsic clearance in data set [1] was 220 µL/min/mg. Besides, the clearance in data set [9] is 32.2 mL/min/kg. `CCCCN(c1c(OC)nn2c(-c3c(OC)cc(C#N)cc3OC)csc12)C1CCOCC1` yielded an intrinsic clearance in data set [1] of 150 µL/min/mg.
